Measured values reported in ChEMBL document CHEMBL3124905, “Isothiocoumarin-3-carboxylic acid derivatives: synthesis, anticancer and antitrypanosomal activity evaluation” (Eur J Med Chem, 2014).
Activity calls are given as the source filed them. The calls are words filed in the database; no cut-off is given here.

Experiments:
Assay type in all cases: functional
[1] = test system: Trypanosoma brucei brucei; assay: Antitrypanosomal activity against bloodstream form of Trypanosoma brucei brucei strain 90-13 assessed as inhibition of parasite growth at 10 ug/ml after 72 hrs by resazurin reduction test; conditions: strain 90-13, 72 h
Method in brief: (§1)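 Trypanosoma brucei brucei 90-13 bloodstream forms, grown in HMI9 with 10% FCS at 37 °C under 5% CO2. Log-phase parasites were seeded at 10^5 cells/mL with or without inhibitor, with stocks prepared in DMSO. After 72 h, resazurin was added and fluorescence was read at 530/590 nm after a further 4 h. Percent growth inhibition was calculated versus drug-free parasites, with DMSO as control.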

CAKI-1 = assay: Growth inhibition of human CAKI-1 cells after 48 hrs by SRB assay
Method in brief: (§2)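 NCI five-dose assay against the ~60-cell-line panel (nine cancer types). Tenfold dilutions from 10−4 to 10−8 M were used with continuous 48-h exposure and SRB absorbance readout. Percent growth was computed from time-zero, control and treated absorbances. GI50 is the concentration giving 50% lower net protein increase than controls. Values not reached are reported as beyond the tested range.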

Hs-578T = assay: Growth inhibition of human Hs 578T cells after 48 hrs by SRB assay; method in brief: as §2
UO-31 = assay: Growth inhibition of human UO31 cells after 48 hrs by SRB assay
Method in brief: (§3)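 NCI ~60-cell-line five-dose screen. Cells were preincubated 24-48 h, then given compound at 10-fold dilutions from 10^-4 to 10^-8 M with 48 h continuous exposure. SRB protein stain was read by absorbance at time zero, in untreated control and with drug. GI50 was derived from [(Ti-Tz)/(C-Tz)]x100=50, TGI from Ti=Tz, and LC50 from [(Ti-Tz)/Tz]x100=-50.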

OVCAR-4 = assay: Growth inhibition of human OVCAR4 cells after 48 hrs by SRB assay; method in brief: as §2
OVCAR-3 = assay: Growth inhibition of human OVCAR3 cells after 48 hrs by SRB assay; method in brief: as §2
SNB-75 = assay: Growth inhibition of human SNB75 cells after 48 hrs by SRB assay; method in brief: as §2
Malme-3M = assay: Growth inhibition of human MALME-3M cells after 48 hrs by SRB assay; method in brief: as §2
NCI-H322M = assay: Growth inhibition of human NCI-H322M cells after 48 hrs by SRB assay; method in brief: as §2
SF-539 = assay: Growth inhibition of human SF539 cells after 48 hrs by SRB assay; method in brief: as §2
TK-10 = assay: Growth inhibition of human TK10 cells after 48 hrs by SRB assay; method in brief: as §3
ACHN = assay: Growth inhibition of human ACHN cells after 48 hrs by SRB assay; method in brief: as §2
786-0 [2] = assay: Growth inhibition of human 786-0 cells after 48 hrs by SRB assay; method in brief: as §2
OVCAR-8 = assay: Growth inhibition of human OVCAR8 cells after 48 hrs by SRB assay; method in brief: as §2
OVCAR-5 = assay: Growth inhibition of human OVCAR5 cells after 48 hrs by SRB assay; method in brief: as §2
UACC-62 = assay: Growth inhibition of human UACC62 cells after 48 hrs by SRB assay; method in brief: as §3
SF-295 = assay: Growth inhibition of human SF295 cells after 48 hrs by SRB assay; method in brief: as §2
HCC 2998 = assay: Growth inhibition of human HCC2998 cells after 48 hrs by SRB assay; method in brief: as §2
NCI-H522 = assay: Growth inhibition of human NCI-H522 cells after 48 hrs by SRB assay; method in brief: as §2
HOP69 = assay: Growth inhibition of human […] cells after 48 hrs by SRB assay; method in brief: as §2
A549 = assay: Growth inhibition of human A549/ATCC cells after 48 hrs by SRB assay; method in brief: as §2
MDA-MB-231 = assay: Growth inhibition of human MDA-MB-231/ATCC cells after 48 hrs by SRB assay; method in brief: as §2
PC-3 = assay: Growth inhibition of human PC3 cells after 48 hrs by SRB assay; method in brief: as §2
786-0 [3] = assay: Growth inhibition of human 786-O cells after 48 hrs by SRB assay; method in brief: as §2
M14 = assay: Growth inhibition of human M14 cells after 48 hrs by SRB assay; method in brief: as §2
LOX IMVI = assay: Growth inhibition of human LOXIMVI cells after 48 hrs by SRB assay; method in brief: as §2
U-251 = assay: Growth inhibition of human U251 cells after 48 hrs by SRB assay; method in brief: as §3
HCT-116 = assay: Growth inhibition of human HCT116 cells after 48 hrs by SRB assay; method in brief: as §2
NCI-H460 = assay: Growth inhibition of human NCI-H460 cells after 48 hrs by SRB assay; method in brief: as §2
NCI-H23 = assay: Growth inhibition of human NCI-H23 cells after 48 hrs by SRB assay; method in brief: as §2
HOP-62 = assay: Growth inhibition of human HOP62 cells after 48 hrs by SRB assay; method in brief: as §2
RPMI18226 = assay: Growth inhibition of human […] cells after 48 hrs by SRB assay; method in brief: as §2
MOLT-4 = assay: Growth inhibition of human MOLT4 cells after 48 hrs by SRB assay; method in brief: as §2
[4] = test system: Trypanosoma brucei brucei; assay: Antitrypanosomal activity against bloodstream form of Trypanosoma brucei brucei strain 90-13 assessed as inhibition of parasite growth at 1 ug/ml after 72 hrs by resazurin reduction test; conditions: strain 90-13, 72 h; method in brief: as §1
MDA-MB-435 = assay: Growth inhibition of human MDA-MB-435 cells after 48 hrs by SRB assay; method in brief: as §2
KM12 = assay: Growth inhibition of human KM12 cells after 48 hrs by SRB assay; method in brief: as §2
SR = assay: Growth inhibition of human SR cells after 48 hrs by SRB assay; method in brief: as §3
CCRF-CEM = assay: Growth inhibition of human CCRF-CEM cells after 48 hrs by SRB assay; method in brief: as §2
SNB- = assay: Growth inhibition of human SNB cells after 48 hrs by SRB assay; method in brief: as §2
HOP-92 = assay: Growth inhibition of human HOP92 cells after 48 hrs by SRB assay; method in brief: as §2
BT-549 = assay: Growth inhibition of human BT549 cells after 48 hrs by SRB assay; method in brief: as §2
NCI/ADR-RES = assay: Growth inhibition of human NCI/ADR-RES cells after 48 hrs by SRB assay; method in brief: as §2
UACC-257 = assay: Growth inhibition of human UACC257 cells after 48 hrs by SRB assay; method in brief: as §3
SK-MEL-5 = assay: Growth inhibition of human SK-MEL-5 cells after 48 hrs by SRB assay; method in brief: as §2
EKVX = assay: Growth inhibition of human EKVX cells after 48 hrs by SRB assay; method in brief: as §2
RXF 393 = assay: Growth inhibition of human RXF393 cells after 48 hrs by SRB assay; method in brief: as §2

Question: For `O=C(Nc1nc(-c2ccccc2)cs1)c1cc2ccccc2c(=O)s1`, which inhibition at 10 µg/mL [1] is on record?
Answer: 7.36%

Question: And the pGI50 (CAKI-1)?
Answer: inactive

Question: And the pTGI (CAKI-1)?
Answer: inactive

Question: And the pGI50 (Hs-578T)?
Answer: inactive

Question: And the pTGI (Hs-578T)?
Answer: inactive

Question: What about the pGI50 (UO-31) of the same compound?
Answer: inactive

Question: And the pTGI (UO-31)?
Answer: inactive

Question: What about the pGI50 (OVCAR-4) of the same compound?
Answer: inactive

Question: And the pTGI (OVCAR-4)?
Answer: inactive

Question: What about the pGI50 (OVCAR-3) of the same compound?
Answer: inactive

Question: What about the pTGI (OVCAR-3) of the same compound?
Answer: inactive

Question: What about the pGI50 (SNB-75) of the same compound?
Answer: inactive

Question: What about the pTGI (SNB-75) of the same compound?
Answer: inactive

Question: What about the pGI50 (Malme-3M) of the same compound?
Answer: inactive

Question: What about the pTGI (Malme-3M) of the same compound?
Answer: inactive

Question: What about the pGI50 (NCI-H322M) of the same compound?
Answer: inactive

Question: What about the pTGI (NCI-H322M) of the same compound?
Answer: inactive

Question: What about the pGI50 (SF-539) of the same compound?
Answer: inactive

Question: And the pTGI (SF-539)?
Answer: inactive

Question: What about the pGI50 (TK-10) of the same compound?
Answer: inactive

Question: And the pTGI (TK-10)?
Answer: inactive

Question: What about the pGI50 (ACHN) of the same compound?
Answer: inactive

Question: And the pTGI (ACHN)?
Answer: inactive

Question: And the pGI50 (786-0 [2])?
Answer: inactive

Question: And the pTGI (786-0 [2])?
Answer: inactive

Question: What about the pGI50 (OVCAR-8) of the same compound?
Answer: inactive

Question: And the pTGI (OVCAR-8)?
Answer: inactive

Question: What about the pGI50 (OVCAR-5) of the same compound?
Answer: inactive

Question: And the pTGI (OVCAR-5)?
Answer: inactive

Question: And the pGI50 (UACC-62)?
Answer: inactive

Question: And the pTGI (UACC-62)?
Answer: inactive

Question: And the pGI50 (SF-295)?
Answer: inactive

Question: What about the pTGI (SF-295) of the same compound?
Answer: inactive

Question: What about the pGI50 (HCC 2998) of the same compound?
Answer: inactive

Question: What about the pTGI (HCC 2998) of the same compound?
Answer: inactive

Question: And the pGI50 (NCI-H522)?
Answer: inactive

Question: And the pTGI (NCI-H522)?
Answer: inactive

Question: What about the pGI50 (HOP69) of the same compound?
Answer: inactive

Question: And the pTGI (HOP69)?
Answer: inactive

Question: What about the pGI50 (A549) of the same compound?
Answer: inactive

Question: And the pTGI (A549)?
Answer: inactive

Question: And the pGI50 (MDA-MB-231)?
Answer: inactive

Question: What about the pTGI (MDA-MB-231) of the same compound?
Answer: inactive

Question: And the pGI50 (PC-3)?
Answer: inactive

Question: And the pTGI (PC-3)?
Answer: inactive

Question: What about the pGI50 (786-0 [3]) of the same compound?
Answer: inactive

Question: And the pTGI (786-0 [3])?
Answer: inactive

Question: What about the pGI50 (M14) of the same compound?
Answer: inactive

Question: And the pTGI (M14)?
Answer: inactive

Question: What about the pGI50 (LOX IMVI) of the same compound?
Answer: inactive

Question: What about the pTGI (LOX IMVI) of the same compound?
Answer: inactive

Question: And the pGI50 (U-251)?
Answer: inactive

Question: And the pTGI (U-251)?
Answer: inactive

Question: What about the pGI50 (HCT-116) of the same compound?
Answer: inactive

Question: And the pTGI (HCT-116)?
Answer: inactive

Question: And the pGI50 (NCI-H460)?
Answer: inactive

Question: What about the pTGI (NCI-H460) of the same compound?
Answer: inactive

Question: What about the pGI50 (NCI-H23) of the same compound?
Answer: inactive

Question: What about the pTGI (NCI-H23) of the same compound?
Answer: inactive

Question: And the pGI50 (HOP-62)?
Answer: inactive

Question: And the pTGI (HOP-62)?
Answer: inactive

Question: What about the pGI50 (RPMI18226) of the same compound?
Answer: inactive

Question: And the pTGI (RPMI18226)?
Answer: inactive

Question: And the pGI50 (MOLT-4)?
Answer: inactive

Question: What about the pTGI (MOLT-4) of the same compound?
Answer: inactive

Question: And the inhibition at 1 µg/mL [4]?
Answer: 44.2%

Question: And the pGI50 (MDA-MB-435)?
Answer: inactive

Question: And the pTGI (MDA-MB-435)?
Answer: inactive

Question: What about the pGI50 (KM12) of the same compound?
Answer: inactive

Question: What about the pTGI (KM12) of the same compound?
Answer: inactive

Question: And the pGI50 (SR)?
Answer: inactive

Question: What about the pTGI (SR) of the same compound?
Answer: inactive

Question: What about the pGI50 (CCRF-CEM) of the same compound?
Answer: inactive

Question: And the pTGI (CCRF-CEM)?
Answer: inactive

Question: And the pGI50 (SNB-)?
Answer: inactive

Question: What about the pTGI (SNB-) of the same compound?
Answer: inactive

Question: What about the pGI50 (HOP-92) of the same compound?
Answer: inactive

Question: What about the pTGI (HOP-92) of the same compound?
Answer: inactive

Question: And the pGI50 (BT-549)?
Answer: inactive

Question: And the pTGI (BT-549)?
Answer: inactive

Question: What about the pGI50 (NCI/ADR-RES) of the same compound?
Answer: inactive

Question: What about the pTGI (NCI/ADR-RES) of the same compound?
Answer: inactive

Question: And the pGI50 (UACC-257)?
Answer: inactive

Question: And the pTGI (UACC-257)?
Answer: inactive

Question: And the pGI50 (SK-MEL-5)?
Answer: inactive

Question: And the pTGI (SK-MEL-5)?
Answer: inactive

Question: And the pGI50 (EKVX)?
Answer: inactive

Question: And the pTGI (EKVX)?
Answer: inactive

Question: What about the pGI50 (RXF 393) of the same compound?
Answer: inactive

Question: And the pTGI (RXF 393)?
Answer: inactive
